The source made the active and inactive calls. The rule behind the calls is not given here.
What was measured:
[1] = Cytotoxicity against human K562/A02 cells expressing p-glycoprotein after 72 hrs by MTS assay; assay type: functional, cell-based; details: K562/A02, 72 h
Outline: (§1)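 K562 and K562/A02 cells (1 × 10⁴/well) seeded in RPMI-1640 and incubated 24 h. Exponentially growing cells then exposed to various compound concentrations for 72 h at 37 °C (5% CO₂, 95% humidity). MTS added for 3 h more, absorbance read at 490 nm. IC₅₀ from dose-response curves, mean of triplicate experiments.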

[2] = molecular target: T1, ATP-dependent translocase ABCB1 (Homo sapiens, UniProt P08183); test: Inhibition of p-glycoprotein in human K562/A02 cells assessed as accumulation of rhodamine 123 by flow cytometry; assay type: cell-based
Outline: (§2)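 Rh123 or adriamycin (0.5) then added for 30 min. Stopped with ice-cold PBS and centrifugation, washed three times in ice-cold PBS, analysed by flow cytometry. Fluorescence expressed as fold of 0.1% DMSO control; three independent experiments.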

K562 [3] = test: Induction of rhodamine 123 accumulation in human K562 cells at 0.3 to 10 uM by flow cytometry; assay type: functional, cell-based; outline: as §2
K562/A02 [4] = test: Reversal of p-glycoprotein-mediated multidrug-resistant in human K562/A02 cells assessed as increase of adriamycin-induced cytotoxic effect at 2.5 uM after 72 hrs by MTS assay; assay type: cell-based
Outline: (§3)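 Viability by MTS assay. Survival rate expressed as percent growth relative to untreated control, mean ± S.D. of three independent experiments.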

[5] = molecular target: T1, ATP-dependent translocase ABCB1; test: Inhibition of p-glycoprotein protein expression in human K562/A02 cells at 5 uM after 72 hrs by Western blot analysis; assay type: functional, cell-based; details: k562/a02, 72 h
[6] = molecular target: T1, ATP-dependent translocase ABCB1; test: Inhibition of p-glycoprotein mRNA expression in human K562/A02 cells at 5 uM after 72 hrs by RT-PCR analysis; assay type: functional, cell-based; details: k562/a02, 72 h
K562 [7] = test: Cytotoxicity against human K562 cells assessed as cell killing at 5 uM after 72 hrs by MTS assay; assay type: cell-based; details: k562, 72 h
K562 [8] = test: Cytotoxicity against human K562 cells after 72 hrs by MTS assay; assay type: functional, cell-based; details: K562, 72 h; outline: as §1
[9] = Cytotoxicity against human K562/A02 cells expressing p-glycoprotein assessed as cell killing at 5 uM after 72 hrs by MTS assay; assay type: cell-based; details: k562/a02, 72 h
[10] = molecular target: T1, ATP-dependent translocase ABCB1; test: Inhibition of p-glycoprotein in human K562/A02 cells assessed as accumulation of rhodamine 123 at 10 uM by flow cytometry relative to control; assay type: cell-based; details: k562/a02, 10 µM; outline: as §2
[11] = Reversal of p-glycoprotein-mediated multidrug-resistant in human K562/A02 cells assessed as increase of adriamycin-induced cytotoxic effect at 2.5 uM treated for 24 hrs followed by adriamycin treated 12 hrs after drug washout by MTS assay; assay type: cell-based
[12] = Reversal of p-glycoprotein-mediated multidrug-resistant in human K562/A02 cells assessed as increase of adriamycin-induced cytotoxic effect at 2.5 uM treated for 24 hrs followed by adriamycin treated 24 hrs after drug washout by MTS assay; assay type: cell-based; details: K562/A02, 24 h
[13] = Cytotoxicity against human K562/A02 cells expressing p-glycoprotein assessed as cell survival rate at 1.25 uM after 72 hrs by MTS assay; assay type: cell-based; details: read-out: Activity
[14] = Reversal of p-glycoprotein-mediated multidrug-resistant in human K562/A02 cells assessed as increase of adriamycin-induced cytotoxic effect at 2.5 uM treated 24 hrs before adriamycin challenge followed by drug washout by MTS assay; assay type: cell-based
[15] = molecular target: T1, ATP-dependent translocase ABCB1; test: Inhibition of p-glycoprotein-mediated rhodamine 123 efflux in human K562/A02 cells after 60 mins by fluorescence microscopic analysis; assay type: cell-based; details: k562/a02, 1 h
[16] = Reversal of p-glycoprotein-mediated multidrug-resistant in human K562/A02 cells assessed as increase of adriamycin-induced cytotoxic effect at 2.5 uM treated for 24 hrs followed by adriamycin treated 6 hrs after drug washout by MTS assay; assay type: cell-based
[17] = molecular target: T1, ATP-dependent translocase ABCB1; test: Inhibition of p-glycoprotein-mediated rhodamine 123 efflux in human K562/A02 cells at 2.5 uM after 60 mins by fluorescence microscopic analysis; assay type: cell-based; details: k562/a02, 1 h
K562/A02 [18] = test: Reversal of p-glycoprotein-mediated multidrug-resistant in human K562/A02 cells assessed as increase of adriamycin-induced cytotoxic effect after 72 hrs by MTS assay; assay type: cell-based; outline: as §3
K562/A02 [19] = test: Reversal of p-glycoprotein-mediated multidrug-resistant in human K562/A02 cells assessed as increase of adriamycin-induced cytotoxic effect at 1.25 uM after 72 hrs by MTS assay; assay type: cell-based; outline: as §3
K562 [20] = test: Potentiation of adriamycin-induced cytotoxic effect in human K562 cells assessed as cell survival rate at 1.25 to 5 uM after 72 hrs by MTS assay; assay type: functional, cell-based; outline: as §3
[21] = Induction of ATPase activity of p-glycoprotein at 40 uM by luminescence assay relative to control
K562 [22] = test: Induction of adriamycin accumulation in human K562 cells at 0.3 to 10 uM by flow cytometry; assay type: functional, cell-based; outline: as §2
[23] = molecular target: T1, ATP-dependent translocase ABCB1; test: Inhibition of p-glycoprotein in human K562/A02 cells assessed as accumulation of adriamycin by flow cytometry; assay type: cell-based; outline: as §2
K562/A02 [24] = test: Reversal of p-glycoprotein-mediated multidrug-resistant in human K562/A02 cells assessed as increase of adriamycin-induced cytotoxic effect at 5 uM after 72 hrs by MTS assay; assay type: cell-based; outline: as §3
K562 [25] = test: Ratio of IC50 for human K562/A02 cells expressing p-glycoprotein to IC50 for human K562 cells; assay type: functional
[26] = Reversal of p-glycoprotein-mediated multidrug-resistant in human K562/A02 cells assessed as increase of adriamycin-induced cytotoxic effect at 10 uM treated for 24 hrs followed by adriamycin treated 6 hrs after drug washout by MTS assay
[27] = Reversal of p-glycoprotein-mediated multidrug-resistant in human K562/A02 cells assessed as increase of adriamycin-induced cytotoxic effect at 10 uM treated for 24 hrs followed by adriamycin treated 12 hrs after drug washout by MTS assay
[28] = Reversal of p-glycoprotein-mediated multidrug-resistant in human K562/A02 cells assessed as increase of adriamycin-induced cytotoxic effect at 10 uM treated 24 hrs before adriamycin challenge followed by drug washout by MTS assay
[29] = Reversal of p-glycoprotein-mediated multidrug-resistant in human K562/A02 cells assessed as increase of adriamycin-induced cytotoxic effect at 10 uM treated for 24 hrs followed by adriamycin treated 24 hrs after drug washout by MTS assay; details: K562/A02, 24 h
[30] = Induction of ATPase activity of p-glycoprotein at 200 uM by luminescence assay relative to control

T1 sequence (P08183 whole entry): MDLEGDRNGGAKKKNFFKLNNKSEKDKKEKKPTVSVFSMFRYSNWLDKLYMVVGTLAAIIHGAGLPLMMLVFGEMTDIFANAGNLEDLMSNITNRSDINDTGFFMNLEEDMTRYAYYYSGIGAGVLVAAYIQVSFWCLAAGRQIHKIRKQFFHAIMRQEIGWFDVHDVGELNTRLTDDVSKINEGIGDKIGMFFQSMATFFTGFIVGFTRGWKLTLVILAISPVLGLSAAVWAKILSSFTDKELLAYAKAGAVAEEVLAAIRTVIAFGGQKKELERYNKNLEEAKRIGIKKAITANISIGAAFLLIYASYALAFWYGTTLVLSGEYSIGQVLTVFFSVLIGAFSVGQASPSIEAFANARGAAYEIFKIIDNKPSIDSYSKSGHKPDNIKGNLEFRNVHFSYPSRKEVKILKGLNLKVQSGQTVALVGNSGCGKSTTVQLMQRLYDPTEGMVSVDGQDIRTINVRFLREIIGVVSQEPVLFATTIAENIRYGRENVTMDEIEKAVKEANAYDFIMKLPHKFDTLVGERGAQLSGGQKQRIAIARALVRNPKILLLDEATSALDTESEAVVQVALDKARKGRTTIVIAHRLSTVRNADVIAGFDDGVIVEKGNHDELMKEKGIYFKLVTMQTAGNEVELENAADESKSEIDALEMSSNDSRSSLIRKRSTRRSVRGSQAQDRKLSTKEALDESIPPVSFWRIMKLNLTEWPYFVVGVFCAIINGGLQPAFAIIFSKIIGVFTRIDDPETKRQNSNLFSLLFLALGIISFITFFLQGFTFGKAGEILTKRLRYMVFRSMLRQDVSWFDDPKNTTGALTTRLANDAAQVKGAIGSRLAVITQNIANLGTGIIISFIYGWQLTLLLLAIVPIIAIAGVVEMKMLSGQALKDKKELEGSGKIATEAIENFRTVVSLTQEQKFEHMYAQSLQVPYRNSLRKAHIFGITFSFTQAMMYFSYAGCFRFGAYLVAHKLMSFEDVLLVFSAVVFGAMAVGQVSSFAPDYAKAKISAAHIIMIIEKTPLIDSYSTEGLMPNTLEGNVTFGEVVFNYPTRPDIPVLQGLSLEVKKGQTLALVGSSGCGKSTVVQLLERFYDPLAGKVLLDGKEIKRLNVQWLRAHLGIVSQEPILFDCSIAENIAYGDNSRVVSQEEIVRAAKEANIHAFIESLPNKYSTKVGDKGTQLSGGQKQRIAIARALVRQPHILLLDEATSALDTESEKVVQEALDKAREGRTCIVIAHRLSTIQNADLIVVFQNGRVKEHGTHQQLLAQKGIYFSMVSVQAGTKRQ

Compound | IC50 [1] | Activity (K562 [7]) | IC50 (K562 [8]) | Activity [9] | other results
COc1cc2c(c3c1OCO3)-c1c(cc(OC)c3c1OCO3)CN(CCc1ccccc1)C2 | 34.1 µM | 10% | 45.4 µM | 10% | inhibition (INH) [2]: Dose-dependent effect; Activity (K562 [3]): inactive; Activity (K562/A02 [4]): Active; inhibition (INH) [5]: Not Active; inhibition (INH) [6]: Not Active; fold change (FC) [10]: 10.1
CCCCN1Cc2cc(OC)c3c(c2-c2c(cc(OC)c4c2OCO4)C1=O)OCO3 | 44.6 µM | – | 41.7 µM | – | –
COc1cc2c(c3c1OCO3)-c1c(cc(OC)c3c1OCO3)C(=O)N(Cc1ccccc1)C2 | 53.4 µM | – | 43.5 µM | – | –
COc1cc2c(c3c1OCO3)-c1c(cc(OC)c3c1OCO3)CN(CCc1ccc3c(c1)OCO3)C2 | 46.9 µM | 10% | 53.7 µM | 10% | IC50 [11]: 5.03 µM; inhibition (INH) [2]: Dose-dependent effect; IC50 [12]: 10.3 µM; viability at 72 h, 1.25 µM [13]: 98%; Activity (K562 [3]): inactive; Activity (K562/A02 [4]): 8%; IC50 [14]: 1.78 µM; inhibition (INH) [15]: Dose-dependent effect; inhibition (INH) [5]: Not Active; IC50 [16]: 2.47 µM; inhibition (INH) [17]: Active; Activity (K562/A02 [18]): Dose-dependent effect; Activity (K562/A02 [19]): 30%; inhibition (INH) [6]: Not Active; Activity (K562 [20]): inactive; RLU [21]: 283000; Activity (K562 [22]): inactive; fold change (FC) [10]: 11.2; inhibition (INH) [23]: Dose-dependent effect; Activity (K562/A02 [24]): 6%
COc1cc2c(c3c1OCO3)-c1c(cc(OC)c3c1OCO3)CN(Cc1ccccc1)C2 | 112 µM | 10% | > 200 µM | 10% | inhibition (INH) [2]: Dose-dependent effect; Activity (K562 [3]): inactive; inhibition (INH) [5]: Not Active; inhibition (INH) [6]: Not Active; inhibition (INH) [10]: Active
COC(=O)c1cc(OC)c2c(c1-c1c(C(=O)OC)cc(OC)c3c1OCO3)OCO2 [BIFENDATE] | – | – | – | – | fold change (FC) [10]: 1.2
COC(=O)CN1Cc2cc(OC)c3c(c2-c2c(cc(OC)c4c2OCO4)C1)OCO3 | > 100 µM | – | > 100 µM | – | –
COc1cc2c(c3c1OCO3)-c1c(cc(OC)c3c1OCO3)CN(CCO)C2 | > 200 µM | 10% | > 200 µM | 10% | –
CCCN1Cc2cc(OC)c3c(c2-c2c(cc(OC)c4c2OCO4)C1)OCO3 | 87.6 µM | 10% | 106 µM | 10% | –
CCN1Cc2cc(OC)c3c(c2-c2c(cc(OC)c4c2OCO4)C1=O)OCO3 | > 100 µM | – | > 100 µM | – | –
COc1cccc2c1C(=O)c1c(O)c3c(c(O)c1C2=O)C[C@@](O)(C(=O)CO)C[C@@H]3O[C@H]1C[C@H](N)[C@H](O)[C@H](C)O1 [DOXORUBICIN] | 46.7 µM | – | – | – | Ratio IC50 (K562 [25]): 108
COc1ccc(CCN(C)CCCC(C#N)(c2ccc(OC)c(OC)c2)C(C)C)cc1OC (stereo unspecified) | – | – | – | – | IC50 [26]: 26.1 µM; inhibition (INH) [2]: Dose-dependent effect; Activity (K562 [3]): inactive; IC50 [27]: 51.1 µM; IC50 [28]: 12.9 µM; Activity (K562 [22]): inactive; IC50 [29]: 51.4 µM; inhibition (INH) [23]: Dose-dependent effect; Activity (K562/A02 [24]): > 50%
SODIUM ORTHOVANAD | – | – | – | – | RLU [30]: 282000
COC(=O)CN1Cc2cc(OC)c3c(c2-c2c(cc(OC)c4c2OCO4)C1=O)OCO3 | > 100 µM | – | > 100 µM | – | –
COc1cc2c(c3c1OCO3)-c1c(cc(OC)c3c1OCO3)CN(C)C2 | 107 µM | 10% | 140 µM | 10% | –
CCN1Cc2cc(OC)c3c(c2-c2c(cc(OC)c4c2OCO4)C1)OCO3 | 117 µM | 10% | 125 µM | 10% | –
COc1cc2c(c3c1OCO3)-c1c(cc(OC)c3c1OCO3)CN(c1ccccc1)C2 | > 100 µM | – | > 100 µM | – | –
CCCCN1Cc2cc(OC)c3c(c2-c2c(cc(OC)c4c2OCO4)C1)OCO3 | > 100 µM | – | 77.5 µM | – | –

Reference: ChEMBL document CHEMBL2010685, “Synthesis and biological evaluation of novel bifendate derivatives bearing 6,7-dihydro-dibenzo[c,e]azepine scaffold as potent P-glycoprotein inhibitors” (Eur J Med Chem, 2012)
